The source of these data is ChEMBL document CHEMBL1141579, “Synthesis, cytostatic, and antiviral activity of novel 6-[2-(dialkylamino)ethyl]-, 6-(2-alkoxyethyl)-, 6-[2-(alkylsulfanyl)ethyl]-, and 6-[2-(dialkylamino)vinyl]purine nucleosides” (Bioorg Med Chem, 2008).

In one data set the test system is Hepatitis C virus. Briefly: Antiviral activity against HCV 1b Con1 replicon in Huh7 cells. In kind it is functional, organism-based, Hepatitis C virus subtype 1b. To be noted: Huh-7. The method, boiled down: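 Con-1/lucneo replicon cells seeded at 8 × 10^3 per well in medium without Geneticin. Compounds serially diluted in DMSO and added 1:200 (0.5% DMSO final). Incubated 3 days at 37 C. Cells lysed and luciferase activity read by luminometer. EC50 by non-linear regression, N = 2.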
Background: In antiviral work, replicon cells carry a viral genome segment that copies itself.

For data set [1], the system named is HL-60. Kind of data set: Cell cycle arrest in human HL60 cells assessed as accumulation in G1 phase at 3.5 uM relative to control. The format is functional. The method, boiled down:
(§1)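 HL-60 cells treated at the stated concentration, then fixed in ethanol. Stained with propidium iodide in buffer containing RNase A and analysed by flow cytometry. Result given as the ratio of the treated to the control cell fraction in each phase (G1, S, G2/M).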

Data set [2] concerns CCRF-CEM. Kind of data set: Cytostatic activity against human CCRF-CEM cells ATCC CCL 119 assessed as cell viability by XTT test. In kind it is functional, cell-based. The method, boiled down: (§2)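 Cell viability quantified by the XTT spectrophotometric assay. Inhibition expressed as IC50.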
A general note: Tetrazolium assays rely on reduction of a dye to a coloured formazan, in cell work by metabolically active cells.

Data set [3] relates to HL-60. Briefly: Cytostatic activity against human HL60 cells ATCC CCL 240 assessed as growth reduction after 72 hrs. The format is functional, cell-based. To be noted: HL-60, 72 h. The method, boiled down: (§3)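 Cells grown in RPMI 1640 with foetal calf serum in 24-well plates. Counted in a haematological analyzer 72 h after drug addition. Inhibition expressed as IC50.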
Data set [4] can be described thus: Cytotoxicity against human Huh7 cells harboring con1 replicon after 3 days by MTT assay. In kind it is cell-based, Huh-7. The method, boiled down: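 Con-1 replicon-bearing Huh-7 cells were seeded at 8 · 10^3 cells per well in medium without Geneticin. Compound was serially diluted in 100% DMSO and added 1:200, giving 0.5% DMSO final. Cells were incubated at 37 C for 3 days. Toxicity was read at the end, in duplicate (N = 2).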

In data set [5] the test system is HL-60. Briefly: Cell cycle arrest in human HL60 cells assessed as accumulation in G1 phase at 14 uM relative to control. In kind it is functional. The method, boiled down:
as §1

The subject of data set [6] is HL-60. Kind of data set: Cell cycle arrest in human HL60 cells assessed as accumulation in S phase at 14 uM relative to control. In kind it is functional. The method, boiled down: as §1
Data set [7] concerns HL-60. Briefly: Cell cycle arrest in human HL60 cells assessed as accumulation in G2/M phase at 14 uM relative to control. In kind it is functional. The method, boiled down:
as §1

Data set [8] concerns HL-60. Briefly: Cell cycle arrest in human HL60 cells assessed as accumulation in S phase at 3.5 uM relative to control. The format is functional. The method, boiled down:
as §1

Another data set has as its system L1210. Kind of data set: Cytostatic activity against mouse L1210 cells ATCC CCL219 assessed as growth reduction after 72 hrs. The conditions noted are these: L1210, 72 h. In kind it is functional, cell-based. The method, boiled down:
as §3

Data set [9] concerns CCRF-CEM. Briefly: Cytostatic activity against human CCRF-CEM cells ATCC CCL 119 assessed as growth reduction after 72 hrs. The format is functional, cell-based. The method, boiled down:
as §3

Data set [10] concerns HL-60. Briefly: Cytostatic activity against human HL60 cells ATCC CCL 240 assessed as cell viability by XTT test. In kind it is functional, cell-based. The method, boiled down: as §2
Data set [11] relates to HL-60. Kind of data set: Cell cycle arrest in human HL60 cells assessed as accumulation in G2/M phase at 3.5 uM relative to control. In kind it is functional. The method, boiled down:
as §1

One may read the EC50 as the midpoint of the concentration-response curve. The term IC50 denotes the concentration that inhibits the measured activity by half. In general, CC50 refers to the concentration giving 50% cytotoxicity. A higher CC50 goes with better tolerance by the cells. In the case of `CCCCN(CCCC)CCc1ncnc2c1ncn2[C@@H]1O[C@H](CO)[C@@H](O)[C@H]1O`, it took 5.6 µM to reach a half-maximal effect in the data set on Hepatitis C virus (EC50). Further, the Activity was 0.85 with HL-60 [1]; 1.51 with HL-60 [5]; 0.68 in the data set with HL-60 [6]; 0.64 in the data set with HL-60 [7]; 1.15 with HL-60 [8]; 0.93 in the data set with HL-60 [11]. The IC50 with CCRF-CEM [2] was determined as 4.59 µM; in the data set on HL-60 [3], 5.3 µM; with L1210 it was 4.4 µM; in the data set with CCRF-CEM [9], 6.4 µM; in the data set on HL-60 [10], 13.8 µM. The CC50 at 72 h in [4] was determined as 37 µM.
